According to ChEMBL document CHEMBL4513216, “Probing the Open Global Health Chemical Diversity Library for Multistage-Active Starting Points for Next-Generation Antimalarials” (ACS Infect Dis, 2020):

Assay: Toxicity liver stage against HepG2, at 10uM
Type: cell-based
Design: test concentration 10 uM, cell line HepG2-A16-CD81EGFP
Conditions: human, HepG2-A16-CD81EGFP cells; read-out: INHIBITION
Summary of the method: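 Uninfected HepG2-A16-CD81EGFP cells, 3 × 10^3 per well, 1536-well, plated on prespotted compound at 10 μM final, parasite-free screening media added to match infected plates; puromycin 10 μM positive, DMSO 0.5% negative; run in parallel with 48 h PbLuc assay at 37 °C, 5% CO2; viability by CellTiter-Glo luminescence, normalized to controls.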

SMILES	cytotoxicity at 10 µM
c1ccc(CN2CCOC[C@H]2c2nc(-c3ccncc3)c[nH]2)nc1	-0.501%
Cn1ccnc1CN1C[C@@H](F)[C@@H](OCc2nc3cnccc3[nH]2)C1	3.39%
O=C(NC[C@H]1OC[C@@H](NC(=O)C2CCCC2)[C@@H]1O)c1ccncc1	5.45%
O=C1CC(c2cccnc2)c2c(c(C(=O)O)cn2-c2ccccc2F)N1 (stereo not drawn)	1.85%
COCC(=O)N1Cc2nccn2CC(Cn2ncccc2=O)C1 (stereo not drawn)	5.23%
Cc1noc(C)c1C(=O)N1CCC2(CC1)CC(Oc1ccccc1)CO2 (stereo not drawn)	11.8%
O=C(NCCN1CCCCC1)c1nc(-c2cccc3[nH]ccc23)no1	0.142%
COc1ccc(C2CC(=O)Nc3c2cnn3C)cc1 (stereo not drawn)	22%
Cc1cc2c(cc1C)OC1(C=C2)CCN(CC(=O)N2CCOCC2)CC1	-10.4%
COCCCNC(=O)C(C)n1nc(-c2ccco2)cc(N)c1=O (stereo not drawn)	0.152%
COc1ccc(-c2cc3nc(CCNC(=O)CN(C)C)nn3cn2)cc1	1.98%
COc1ccccc1-c1ccc(C2CCCN(C(C)=O)C2)nc1 (stereo not drawn)	-4.96%
Cc1ccc(N2CC(c3nccc(C)n3)C2)nn1	8.82%
CNc1cc(C)nc(C2COCCN2CCc2ccc(F)cc2)n1 (stereo not drawn)	3.68%
Cc1nc(CN2CCCC(c3nc(C)n4c(C)c(C)sc34)C2)co1 (stereo not drawn)	-21.7%
O[C@H]1CN(Cc2ccc3c(c2)OCCO3)CC[C@@]12CCCO2	-2.92%
Cc1nc(C2CCCN2C(=O)Cc2ccc(F)cc2)ncc1C(N)=O (stereo not drawn)	-18.2%
Cc1cccc(C)c1NC(=O)c1n[nH]c(-n2cnnc2)n1	-10.6%
CS(=O)(=O)N1CCCC(Cc2ccnc3ccncc23)CC1 (stereo not drawn)	-12.8%
Cn1cc(C(=O)N2CCCC(c3cc(O)n(C)n3)C2)cn1 (stereo not drawn)	-21.6%
Cc1nc(CNC(=O)NC2CC(C)(C)OC2(C)C)sc1C (stereo not drawn)	-3.77%

SMILES	cytotoxicity at 10 µM
N#CCCN(CCC#N)C(=O)COC1CCCCC1	0.631%
Cc1noc(C)c1C(=O)N1CCC(n2cccn2)CC1	3.82%
COC(=O)C(O)C1CCN(CCc2ccc(C)cc2)CC1 (stereo not drawn)	15.2%
NC(=O)CNC1(c2ccc(Br)cc2)CCOCC1	-0.717%
COc1cccc(C(O)CNC(=O)CC2CCCCC2)c1 (stereo not drawn)	-2.11%
C1CC(NCC2CC2)CN(Cc2noc(C3CC3)n2)C1 (stereo not drawn)	-3.09%
CC(=O)N1CCN(CC(=O)N2CCN(c3cccc(C)c3)CC2)CC1	-3.83%
Cc1nc2cc(C(=O)N(CCN(C)C)CCN(C)C)ccc2n1C	-9.01%
CN(C)C(=O)C1CCN(Cn2ccc(-c3ccc(F)cc3)n2)CC1	6.19%
O=C(NCCCNc1ccccn1)NCC1CCS(=O)(=O)C1 (stereo not drawn)	16%
Cc1noc(C)c1C(=O)N1CCCN(C)c2ccc(Cl)cc21	4.61%
COCCCn1ccc(NCc2ccc(NC(C)=O)cc2)n1	2.33%
Cc1nc(C)c(COc2ccc(S(=O)(=O)N(C)C)cc2)s1	-0.242%
O=C1CCC(C(=O)Nc2cnn(-c3ccccc3Cl)c2)N1 (stereo not drawn)	-7.41%
Cc1ccc(OCC(=O)N(C)Cc2cccc(F)c2)cn1	27.6%
COc1ccc(NC(=O)CNc2cccc3c2CCCC3)c(OC)c1	16.5%
Cn1c(N2CCOCC2)nc2cc(C(=O)N3CC(O)CO3)ccc21 (stereo not drawn)	18.5%
Cn1cc(Cl)cc1C(=O)N1CCC2(CCCN(CC3CCC3)C2=O)C1 (stereo not drawn)	0.407%
CSCCc1c(-c2ccccc2)ncn1[C@H]1C[C@@H](C(=O)O)N(C)C1	0.471%
CC(C)Cn1cncc1CNC(=O)c1cccc(-n2cnnc2)c1	-5.54%
NC(=O)c1csc(N2C[C@@H](CN3CCC(O)CC3)[C@@H](CO)C2)n1	0.984%

SMILES	cytotoxicity at 10 µM
CN(CC(=O)N1CCOCC(CO)C1)Cc1ccccn1 (stereo not drawn)	0.382%
CCc1nc2c(c(NC3CC3)n1)CCN(C(=O)Cc1nonc1C)CC2	2.8%
Cc1cc(-n2nc(C3CC3)nc2-c2csnn2)ccn1	6.37%
COc1cc(OC)nc(N2CCC3(CC2)OCCCC3O)n1 (stereo not drawn)	2.67%
Cc1cc(C)cc(CN2CCN(C(=O)CCc3n[nH]c(C)n3)CC2=O)c1	0.108%
COC1CCN(S(=O)(=O)N2CC[C@@](O)(C3CCC3)[C@H](C)C2)CC1	6.8%
CCn1ncnc1C1CC(=O)NCc2nc(N)sc21 (stereo not drawn)	-4.78%
c1ccc(Oc2ncccc2CNCc2ccccn2)cc1	-8.04%
CN(Cc1cccc2ncccc12)C(=O)CCC(F)(F)F	-3.05%
Cc1nn2c(N3CCCC(C#N)C3)cc(-c3ccccc3)nc2c1C (stereo not drawn)	-0.828%
CCCNCc1ccc(-c2cc(N)nc3[nH]ccc23)cc1	19.8%
CCN(Cc1c(C)nn(C)c1C)C(=O)C1COc2ccccc2C1 (stereo not drawn)	-0.91%
Cc1nn(CCn2ccnc2-c2cc3n(n2)CCCNC3)c(C)c1Cl	-8.52%
O=C(CCc1ccsc1)N1CCC(Cc2ccc(CO)cc2)C1 (stereo not drawn)	14.7%
O=C(NCCCc1ccncc1)C1CCCN(Cc2ccco2)C1 (stereo not drawn)	20.1%
CC(NC(=O)NCCNc1ccccn1)c1cccs1 (stereo not drawn)	1.48%
CC(C)c1nc(CN2CCCC2Cn2cccn2)no1 (stereo not drawn)	-0.121%
CCc1csc(C2CCCN(C(=O)c3ccco3)C2)n1 (stereo not drawn)	2.56%
CCc1noc(CN2CCN(c3nccs3)CC2)n1	-1.46%
O=C(CNc1cc(F)ccc1OCC1CCCO1)N1CCOCC1 (stereo not drawn)	-12.6%
CCc1ncncc1C(=O)N1CCCN(Cc2ccccc2C)CC1	0.977%

SMILES	cytotoxicity at 10 µM
O=C(COCc1ccco1)Nc1cc(C(F)(F)F)c[nH]c1=O	-2.57%
CCNc1cc2c(nn1)CCN(C(=O)c1ccc(-n3cnnc3)cc1)C2	-3.51%
COc1c(C2CCCN2CC(=O)NCc2ccccn2)c(C)nn1C (stereo not drawn)	-0.671%
CC(C)Sc1ncccc1C(=O)NCc1cccc(N(C)C)c1	-3.42%
COCc1nc(C(=O)N2CCCC(n3ccnc3C(C)C)C2)cs1 (stereo not drawn)	-30.8%
CCC(O)CN1CCN(C(=O)c2sccc2C2CC2)CC1 (stereo not drawn)	-14.6%
CCc1nc(C2CCCN(C(=O)c3cccc(C(N)=O)c3)C2)no1 (stereo not drawn)	-22.2%
CC(C)c1nccn1C1CCCN(C(=O)c2ccc3[nH]cnc3c2)C1 (stereo not drawn)	-8.24%
O=C(CCc1ccc2c(c1)OCO2)N1CCCC(n2cccn2)C1 (stereo not drawn)	-15.8%
CCN(Cc1nc2c(cnn2C)c(=O)[nH]1)Cc1ccccc1C	-10.2%
Cc1noc(C)c1C(=O)NCC(C)N(C)C (stereo not drawn)	-8.4%
Cc1cc(C)n(CC2CCCN2CC(=O)N(C)C)n1 (stereo not drawn)	-7.86%
Cn1ccnc1Sc1ccc(N)cn1	3.08%
Cc1nc(CN2C(=O)CCC23CCN(Cc2ccccn2)CC3)cs1	-2.71%
CN1CCN(C[C@@H]2OC[C@H]3CN(Cc4cccc(F)c4)CC[C@H]32)CC1	-10.3%
CS(=O)(=O)N1CCOCC2(CCN(C(=O)c3ccncc3)CC2)C1	2.78%
CC(=O)N1CCO[C@H]2[C@H](OCCCn3cccn3)CC[C@@H]21	7.16%
COc1ccc(CN2CCn3cc(CNC(=O)C4CCC4)nc3C2)cc1	5.42%
COc1cccc(-c2n[nH]cc2CNC2CCC(O)CC2)c1 (stereo not drawn)	-0.874%
CNC(=O)[C@H]1C[C@H]2CN(C(=O)NCCc3ccccc3)C[C@@H]1O2	2.89%
